# Results from different studies.
# Compare with care: the assays were run in different laboratories.
# Target: TGF-beta receptor type-2 (TGFBR2, Homo sapiens, UniProt P37173)
Compound,assay,setting,measurement,value
Cc1nc(C2CCN(C(=O)c3ccc(OC(F)(F)F)cc3N)CC2)c2ncc(N3CCN(C)CC3)cc2n1,"cell-free assay, competition with immobilised ligand",1 µM,remaining binding,93%
Cc1ccc(C(=O)Nc2ccc(CN3CCN(C)CC3)c(C(F)(F)F)c2)cc1C#Cc1cnc2cccnn12,cell-free assay,23.5 nM,remaining signal,76%
O=C(Nc1cnn(-c2csc(C(=O)NC3COC3)c2)c1)Nc1ccccc1Cl,"enzyme activity, inhibitor",5 µM,remaining activity,113%
Cc1nc(N2CC[C@@H](O)C2)ncc1-c1cc(C(F)(F)F)cc2[nH]ncc12,"cell-free assay, competition with immobilised ligand",1 µM,remaining binding,99%
COc1cc2c(N3CCN(C(=O)Nc4ccc(OC(C)C)cc4)CC3)ncnc2cc1OCCCN1CCCCC1,cell-free assay,0.5 µM,remaining signal,102%
O=C(Nc1cccnn1)N1CC(C/C=C/c2cncc(Oc3ccc(C(F)(F)F)cn3)n2)C1,"cell-free assay, competition with immobilised ligand",1 µM,remaining binding,100%
O=C1Nc2ccc(Cl)cc2C1=Cc1cc(Cl)c(O)c(Cl)c1,cell-free assay,0.5 µM,remaining signal,94.9%
O=C(Nc1cnn(-c2csc(C(=O)NC3COC3)c2)c1)Nc1c(F)cccc1Cl,"enzyme activity, inhibitor",5 µM,remaining activity,82.6%
CC(C)(O)[C@H]1CC[C@H](Nc2ccc3ncc(-c4cccc(C(F)(F)F)c4)n3n2)CC1,"enzyme activity, inhibitor",1 µM,remaining activity,73.8%
O=C1NC(=O)c2cc(Nc3ccc(F)cc3)c(Nc3ccc(F)cc3)cc21,cell-free assay,0.5 µM,remaining signal,85.2%
NS(=O)(=O)c1cc(NC(=O)Cc2ccccc2)ccc1Oc1cccc(Cl)c1,"cell-free assay, competition with immobilised ligand",1 µM,remaining binding,87%
CC(C)(C)c1nc2c(s1)c1nc(N)ncc1c1ccc(NS(=O)(=O)c3c(F)cccc3F)c(F)c12,"enzyme activity, inhibitor, radiometric",1 µM,remaining activity,81%
